Rows were chosen to be rich in hits. Some 6.7% of all compounds tested hit in one or more screens of this group.
GRIN3A LBD mod: modulates the human NR3A ligand-binding domain. NR3A LBD differential scanning fluorimetry, Tm shift; 0% = protein alone, 100% = glycine-bound protein. Tm shift relative to glycine control, % at 25 µM. actives 2.5% (n = 340,000);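 active = melting temperature shift of at least 10% of the positive control shift, at one fixed dose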
PREPL inhibitor: inhibitors of human prolyl oligopeptidase-like enzyme PREPL | AID 2751 | inhibition, % at 5.96 µM | actives 0.68% (n = 320,000) | recombinant PREPL, fluorescence polarization activity-based probe | Q4J6C6; in the data active = inhibition above about 43%;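 also: 0% = enzyme with DMSO and 100% = wells lacking enzyme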
Target sequence (Q4J6C6 whole entry, looked up): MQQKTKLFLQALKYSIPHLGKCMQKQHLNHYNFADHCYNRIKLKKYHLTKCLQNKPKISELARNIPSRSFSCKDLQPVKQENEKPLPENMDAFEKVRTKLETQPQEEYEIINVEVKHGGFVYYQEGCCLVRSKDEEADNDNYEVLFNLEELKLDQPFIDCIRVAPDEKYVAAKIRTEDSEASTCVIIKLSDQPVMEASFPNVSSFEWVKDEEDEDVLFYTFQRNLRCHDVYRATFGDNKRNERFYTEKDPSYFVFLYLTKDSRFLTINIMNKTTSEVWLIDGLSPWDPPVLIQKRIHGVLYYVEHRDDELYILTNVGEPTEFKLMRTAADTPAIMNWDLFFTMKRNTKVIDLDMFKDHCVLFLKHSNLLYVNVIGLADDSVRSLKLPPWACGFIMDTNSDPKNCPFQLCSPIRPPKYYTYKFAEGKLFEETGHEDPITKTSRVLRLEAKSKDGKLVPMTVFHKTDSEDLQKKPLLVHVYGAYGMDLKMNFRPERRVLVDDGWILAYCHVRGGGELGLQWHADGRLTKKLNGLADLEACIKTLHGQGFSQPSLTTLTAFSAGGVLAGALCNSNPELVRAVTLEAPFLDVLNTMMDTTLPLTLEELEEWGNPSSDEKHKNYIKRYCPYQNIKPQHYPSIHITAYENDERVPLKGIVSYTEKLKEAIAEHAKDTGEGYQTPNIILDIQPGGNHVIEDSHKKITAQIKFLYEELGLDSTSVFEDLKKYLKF
Beta apoptosis: beta cell apoptosis inhibition; INS-1E cytokine-induced death, ATP luminescence, 48 h; percent of positive-control rescue, neutral wells zero; protection from apoptosis, % (no concentration beside the values); actives 0.8% (n = 300,000);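 active = Every replicate reaches about 75%, or at least half do and their mean reaches it too, limit read from the data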;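 also: 0% = cytokine-treated negative control wells and 100% = positive control rescue; higher means more ATP so stronger rescue from cytokine killing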
T cruzi inh: blocks replication of Trypanosoma cruzi. inhibition, % (concentration not given with the values). AID 1885. actives 1.4% (n = 300,000). T. cruzi beta-gal in NIH3T3, luminescence, 90 h;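 active = mean inhibition across valid replicates above about 55%, limit read from the data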;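 also: signal also drops with host cell toxicity which is not excluded here; 0% = plate median of DMSO wells and 100% = zero luminescence signal; higher percent means less beta-gal luminescence so fewer parasites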
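Assay system: NIH/3T3 host cells with β-galactosidase reporter T. cruzi; input: 5,000 host fibroblasts per well; compound: single 50 nL compound addition per well in DMSO; timing: ≥90 h infection period, 3 h prior cell attachment; measured by: GalScreen β-gal luminescence, detergent lysis, 60 min; evaluation: percent inhibition of parasite-derived β-gal signal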
CHOP inhibitor: blocks CHOP induction under ER stress; CHO-K1 CHOP-promoter luciferase, tunicamycin-induced, 15-18 h; inhibition, % at 10 µM; actives 3.8% (n = 220,000);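 active = compounds that reduced the stress-induced luciferase reporter signal by more than about 70% of percent inhibition, limit read from the data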;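 also: 0% = tunicamycin plus vehicle and 100% = wells without tunicamycin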
CSC inhib: blocks cancer stem cells. cancer stem cell-like cells viability, luminescence. inhibition, % at 7.5 µM. actives 1.1% (n = 300,000). AID 2717; in the data active = inhibition above about 75%; tested in HMLE shEcad cells
* hit, by the source's call; ? = inconclusive; nt = no result shown.

SMILES	GRIN3A LBD mod	PREPL inhibitor	Beta apoptosis	T cruzi inh	CHOP inhibitor	CSC inhib
COCC1CCCN(C(=O)c2ccc3oc(Cc4ccc(Cl)cc4)nc3c2)C1 (stereo unspecified)	-4.0	15.3	4.0	1.0	nt	-7.9
O=C(Nc1nc(=O)c2ccccc2s1)c1ccc(Cl)cc1	1.3	1.8	2.5	-4.9	75.4*	3.5
Cc1ccc(NC(=O)c2cccc(C(=O)Nc3ccc(C)c(C)c3)n2)cc1C	-1.2	3.7	-7.4	3.2	nt	2.6
C#CCOCCOCCOCCNc1nc(N2CCN(C(=O)CCCCCCCCCCNC(=O)[C@H](CCCCN)n3cc(CCCC(=O)O)nn3)CC2)nc(N2CCN(C(=O)CCCCCCCCCCNC(=O)[C@H](CCCCN)n3cc(CCCC(=O)O)nn3)CC2)n1	-6.6	12.3	-8.9	-27.3	nt	-11.8
S=C(NCCc1cccc(Cl)c1)NC1CCCCC1	11.5*	nt	0.6	6.7	nt	-5.3
Cc1ccc(N2C(=S)N=C(Nc3ccccc3C)C23CCOC(C)(C)C3)cc1 (stereo unspecified)	-0.1	3.5	-1.6	-8.6	83.9*	8.5
COC(=O)C1=C(C(=O)OC)[C@@H]2N(Cc3ccccc3)c3ccccc3[C@@]23C[C@@H](C(=O)OC)N(C(=O)NC(C)(C)C)C3=N1	-2.6	7.5	1.1	12.8	nt	-5.3
COc1cc2nc(SCC(=O)NCc3ccco3)n(Cc3ccc(Cl)cc3)c(=O)c2cc1OC	-1.2	-7.3	-9.0	-12.1	88.7*	nt
COc1ccc2cc3cc(C(=O)Nc4ccc5c(c4)OCO5)oc3nc2c1	25.9*	10.1	3.6	2.7	-34.9	?
CC(C)c1ccc(CNCCCSc2ncccn2)cc1	0.9	6.9	0.3	71.0*	nt	-15.6
CCOc1ccc(CNCCCSc2ncccn2)cc1	1.6	-3.9	-1.0	54.9*	nt	-10.2
Nc1ccc(-c2nc3ccc(N)cc3o2)cc1	-1.5	6.6	16.1	-6.6	40.6	-3.3
Cc1ccc(S(=O)(=O)N(C)C)cc1NC(=O)C(C)OC(=O)/C=C/c1cccs1 (stereo unspecified)	-1.4	1.4	-1.4	-2.6	-2.8	-10.8
O=C(/C=C/c1c(Cl)cccc1Cl)Nc1ccncc1	27.4*	-20.2	5.1	21.1	50.5	19.2
O=S(=O)(c1ccc(F)cc1)N1CCN(C(=S)NCC2CCCO2)CC1 (stereo unspecified)	1.1	2.5	-3.0	-13.4	nt	-7.9
Cc1ccc2nc(/C(C#N)=C/c3ccccc3C(=O)O)[nH]c2c1	-1.5	9.9	-5.3	12.2	nt	-23.2
COc1ccc(OC)c(-c2nnc3n2N=C(c2ccc(OC(F)F)c(OCC4CC4)c2)CS3)c1	-13.9	11.4	-9.5	nt	nt	76.5*
CN(C)C1CCN(Cc2cc(COCc3ccccc3)c3cccnc3c2O)C1 (stereo unspecified)	-0.8	39.7	77.5*	nt	nt	nt
CCOC(=O)c1sc2nc3c(SCCC(=O)O)cc(C(=O)c4cc(OC)ccc4O)cn3c(=O)c2c1C	-2.1	nt	nt	5.3	102.0*	nt
CSc1ccccc1NC(=O)COC(=O)c1c[nH]c(=O)[nH]c1=O	2.0	0.3	-7.1	-0.7	-1.3	4.7
COc1ccc(-c2nc(NC(=O)Cn3c(=O)oc4ccccc43)sc2C)cc1	-0.2	-61.6	3.5	12.6	50.2	-21.7
O=C(Oc1ccc(Cl)c2cccnc12)N1CCOCC1	2.0	-2.5	-4.9	-5.0	1.9	-9.4
Cc1cc(C)nc(NC(=S)NC(=O)c2ccccc2F)n1	0.9	-4.7	-0.2	12.1	nt	-3.3
CCC1(c2ccccc2)NC(=O)N(CC(=O)Nc2ccc(S(=O)(=O)NC3=NCCCCC3)cc2)C1=O (stereo unspecified)	1.1	-9.5	2.7	-14.9	nt	-17.8
CCCCOc1ccc(C(=O)NNC(=O)c2cnccn2)cc1OC	-1.9	0.4	30.0	nt	nt	-3.2
Nc1nonc1-n1nnc(C(=O)N/N=C/c2ccc(O)cc2)c1COc1ccc(F)cc1	3.8	-38.7	-5.6	3.6	19.3	-2.7
O=S(=O)(NC1CCN(S(=O)(=O)c2c(F)cccc2F)CC1)c1ccc2c(c1)OCCO2	-3.0	13.7	-3.6	nt	nt	nt
CCC(C(=O)OCC(=O)NC(=O)NC(C)(C)C)c1ccccc1 (stereo unspecified)	-2.1	7.6	-2.1	2.5	75.5*	-10.1
O=C(NCc1ccccc1)c1ccc(C(=O)N(C2CCCCC2)C2CCCCC2)cc1	-2.6	-2.7	15.7	60.7*	55.4	16.9
COCc1cc(C)nc(OCC(=O)N/N=C/c2ccc(-c3cc([N+](=O)[O-])ccc3Cl)o2)c1C#N	-5.1	-1.4	12.0	-4.9	92.3*	8.8

Assay outcomes from PubChem.
